In ChEMBL document CHEMBL4689842, “EUbOPEN Chemogenomics Library wave 1” (2021):
Several values for one entry are separate records, joined by “and”; a condition that tells them apart may be missing. Equal entries are not always repeated.

How the values were obtained:
Type in all cases: toxicity, cell-based
Fibroblast [1] = experiment: Multiplex assay against human fibroblast; conditions: 1 µM, compound concentration 1 uM
Summary of the method: (§1)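 At seeding, live cells were stained with Hoechst33342, BioTracker Green Microtubule Cytoskeleton Dye, MitoTracker Red and Annexin V Alexa Fluor 680. After compound addition they were imaged on a CQ1 microscope at 37°C and 5% CO2, and CellPathfinder machine-learning gating sorted them into Hoechst high-intensity objects or normal cells, with normal cells further split into healthy, pyknosed or fragmented nuclei and pyknosed cells into mitotic or apoptotic. Tubulin, mitochondrial-mass and membrane-permeability phenotypes are given as per cents of cells with healthy nuclei.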

HEK-293T [2] = experiment: Multiplex assay against HEK293T; conditions: human, 1 µM, compound concentration 1 uM; summary of the method: as §1
U2OS [3] = experiment: Multiplex assay against U2OS; conditions: human, 1 µM, compound concentration 1 uM; summary of the method: as §1
HEK-293T [4] = experiment: Incucyte cell viability with HEK293T; conditions: human, 10 µM, compound concentration 10 uM; further: filed as whole numbers so only -1 and 0 and 1 occur
Fibroblast [5] = experiment: Incucyte cell viability with human fibroblast; conditions: 10 µM, compound concentration 10 uM; further: filed as whole numbers so only -1 and 0 and 1 occur
U2OS [6] = experiment: Incucyte cell viability with U2OS; conditions: human, 10 µM, compound concentration 10 uM; further: filed as whole numbers so only -1 and 0 and 1 occur
[7] = 6 h, replicate number 1, timepoint 6 hours
[8] = 12 h, replicate number 1, timepoint 12 hours
[9] = 18 h, replicate number 1, timepoint 18 hours
[10] = 24 h, replicate number 1, timepoint 24 hours

FC(F)c1nc2ccccc2n1-c1nc(N2CCOCC2)nc(N2CCOCC2)n1 [ZSTK-474]
Population Apoptotic (%) (Fibroblast [1]; 12 h, replicate 1): 75% and 78% | Population Fragmented Nuclei (%) (Fibroblast [1]; 12 h, replicate 1): 31% and 20% | Population Healthy Nuclei (%) (Fibroblast [1]; 12 h, replicate 1): 54% and 67% | Population Hoechst High Intensity Objects (%) (Fibroblast [1]; 12 h, replicate 1): 15% and 11% | Population Mitochondria Different-Phenotype (%) (Fibroblast [1]; 12 h, replicate 1): 3% and 1% | Population Mitotic Cells (%) (Fibroblast [1]; 12 h, replicate 1): 25% and 21% | Population Normal (%) (Fibroblast [1]; 12 h, replicate 1): 84% and 88% | Population Pyknosed Nuclei (%) (Fibroblast [1]; 12 h, replicate 1): 14% and 11% | Total Cell Count (Fibroblast [1]; 12 h, replicate 1): 268 and 222 | Population Fragmented Nuclei (%) (Fibroblast [1]; 12 h, replicate 2): 71% and 55% | Population Healthy Nuclei (%) (Fibroblast [1]; 12 h, replicate 2): 26% and 37% | Population Hoechst High Intensity Objects (%) (Fibroblast [1]; 12 h, replicate 2): 40% and 37% | Population Membrane Permeable-Phenotype (%) (Fibroblast [1]; 12 h, replicate 2): 0% and 6% | Population Mitochondria Different-Phenotype (%) (Fibroblast [1]; 12 h, replicate 2): 14% and 26% | Population Mitotic Cells (%) (Fibroblast [1]; 12 h, replicate 2): 100% and 66% | Population Normal (%) (Fibroblast [1]; 12 h, replicate 2): 59% and 62% | Total Cell Count (Fibroblast [1]; 12 h, replicate 2): 88 and 64 | Population Apoptotic (%) (Fibroblast [1]; 24 h, replicate 1): 63% and 76% | Population Fragmented Nuclei (%) (Fibroblast [1]; 24 h, replicate 1): 24% and 22% | Population Healthy Nuclei (%) (Fibroblast [1]; 24 h, replicate 1): 61% and 64% | Population Hoechst High Intensity Objects (%) (Fibroblast [1]; 24 h, replicate 1): 12% | Population Membrane Permeable-Phenotype (%) (Fibroblast [1]; 24 h, replicate 1): 3% and 1% | Population Mitotic Cells (%) (Fibroblast [1]; 24 h, replicate 1): 36% and 24% | Population Normal (%) (Fibroblast [1]; 24 h, replicate 1): 87% | Population Pyknosed Nuclei (%) (Fibroblast [1]; 24 h, replicate 1): 14% and 12% | Population Tubulin-Different-Phenotype (%) (Fibroblast [1]; 24 h, replicate 1): 18% and 0% | Total Cell Count (Fibroblast [1]; 24 h, replicate 1): 235 and 226 | Population Apoptotic (%) (Fibroblast [1]; 24 h, replicate 2): 0% | Population Fragmented Nuclei (%) (Fibroblast [1]; 24 h, replicate 2): 72% and 63% | Population Healthy Nuclei (%) (Fibroblast [1]; 24 h, replicate 2): 23% and 34% | Population Hoechst High Intensity Objects (%) (Fibroblast [1]; 24 h, replicate 2): 40% and 33% | Population Membrane Permeable-Phenotype (%) (Fibroblast [1]; 24 h, replicate 2): 8% and 7% | Population Mitochondria Different-Phenotype (%) (Fibroblast [1]; 24 h, replicate 2): 8% and 23% | Population Mitotic Cells (%) (Fibroblast [1]; 24 h, replicate 2): 100% | Population Normal (%) (Fibroblast [1]; 24 h, replicate 2): 60% and 66% | Population Pyknosed Nuclei (%) (Fibroblast [1]; 24 h, replicate 2): 3% and 2% | Total Cell Count (Fibroblast [1]; 24 h, replicate 2): 85 and 57 | Population Apoptotic (%) (HEK-293T [2]; 12 h, replicate 1): 22% and 20% | Population Fragmented Nuclei (%) (HEK-293T [2]; 12 h, replicate 1): 18% and 14% | Population Healthy Nuclei (%) (HEK-293T [2]; 12 h, replicate 1): 59% and 50% | Population Hoechst High Intensity Objects (%) (HEK-293T [2]; 12 h, replicate 1): 16% and 20% | Population Membrane Permeable-Phenotype (%) (HEK-293T [2]; 12 h, replicate 1): 7% and 5% | Population Mitochondria Different-Phenotype (%) (HEK-293T [2]; 12 h, replicate 1): 6% and 13% | Population Mitotic Cells (%) (HEK-293T [2]; 12 h, replicate 1): 77% and 79% | Population Normal (%) (HEK-293T [2]; 12 h, replicate 1): 83% and 79% | Population Pyknosed Nuclei (%) (HEK-293T [2]; 12 h, replicate 1): 22% and 35% | Total Cell Count (HEK-293T [2]; 12 h, replicate 1): 600 and 593 | Population Apoptotic (%) (HEK-293T [2]; 12 h, replicate 2): 18% and 16% | Population Fragmented Nuclei (%) (HEK-293T [2]; 12 h, replicate 2): 5% and 9% | Population Healthy Nuclei (%) (HEK-293T [2]; 12 h, replicate 2): 86% and 85% | Population Membrane Permeable-Phenotype (%) (HEK-293T [2]; 12 h, replicate 2): 4% and 3% | Population Mitotic Cells (%) (HEK-293T [2]; 12 h, replicate 2): 81% and 83% | Population Normal (%) (HEK-293T [2]; 12 h, replicate 2): 90% and 97% | Population Pyknosed Nuclei (%) (HEK-293T [2]; 12 h, replicate 2): 8% and 4% | Total Cell Count (HEK-293T [2]; 12 h, replicate 2): 1084 and 1487 | Population Apoptotic (%) (HEK-293T [2]; 24 h, replicate 1): 28% and 17% | Population Fragmented Nuclei (%) (HEK-293T [2]; 24 h, replicate 1): 16% and 15% | Population Healthy Nuclei (%) (HEK-293T [2]; 24 h, replicate 1): 54% and 72% | Population Hoechst High Intensity Objects (%) (HEK-293T [2]; 24 h, replicate 1): 19% and 13% | Population Membrane Permeable-Phenotype (%) (HEK-293T [2]; 24 h, replicate 1): 8% | Population Mitotic Cells (%) (HEK-293T [2]; 24 h, replicate 1): 71% and 82% | Population Normal (%) (HEK-293T [2]; 24 h, replicate 1): 80% and 86% | Population Pyknosed Nuclei (%) (HEK-293T [2]; 24 h, replicate 1): 28% and 11% | Total Cell Count (HEK-293T [2]; 24 h, replicate 1): 526 and 650 | Population Apoptotic (%) (HEK-293T [2]; 24 h, replicate 2): 12% and 13% | Population Fragmented Nuclei (%) (HEK-293T [2]; 24 h, replicate 2): 11% and 31% | Population Healthy Nuclei (%) (HEK-293T [2]; 24 h, replicate 2): 79% and 66% | Population Hoechst High Intensity Objects (%) (HEK-293T [2]; 24 h, replicate 2): 11% and 4% | Population Membrane Permeable-Phenotype (%) (HEK-293T [2]; 24 h, replicate 2): 10% and 6% | Population Mitotic Cells (%) (HEK-293T [2]; 24 h, replicate 2): 87% and 86% | Population Normal (%) (HEK-293T [2]; 24 h, replicate 2): 88% and 95% | Total Cell Count (HEK-293T [2]; 24 h, replicate 2): 1133 and 2662 | Population Fragmented Nuclei (%) (U2OS [3]; 12 h, replicate 1): 3% | Population Healthy Nuclei (%) (U2OS [3]; 12 h, replicate 1): 89% and 87% | Population Hoechst High Intensity Objects (%) (U2OS [3]; 12 h, replicate 1): 4% and 3% | Population Membrane Permeable-Phenotype (%) (U2OS [3]; 12 h, replicate 1): 18% and 7% | Population Mitotic Cells (%) (U2OS [3]; 12 h, replicate 1): 56% and 88% | Population Normal (%) (U2OS [3]; 12 h, replicate 1): 95% and 96% | Population Pyknosed Nuclei (%) (U2OS [3]; 12 h, replicate 1): 7% and 6% | Population Tubulin-Different-Phenotype (%) (U2OS [3]; 12 h, replicate 1): 13% and 23% | Total Cell Count (U2OS [3]; 12 h, replicate 1): 134 and 206 | Population Fragmented Nuclei (%) (U2OS [3]; 12 h, replicate 2): 8% and 5% | Population Healthy Nuclei (%) (U2OS [3]; 12 h, replicate 2): 85% | Population Hoechst High Intensity Objects (%) (U2OS [3]; 12 h, replicate 2): 14% and 10% | Population Membrane Permeable-Phenotype (%) (U2OS [3]; 12 h, replicate 2): 21% and 13% | Population Mitochondria Different-Phenotype (%) (U2OS [3]; 12 h, replicate 2): 9% and 18% | Population Mitotic Cells (%) (U2OS [3]; 12 h, replicate 2): 83% and 28% | Population Normal (%) (U2OS [3]; 12 h, replicate 2): 85% and 89% | Population Pyknosed Nuclei (%) (U2OS [3]; 12 h, replicate 2): 5% | Population Tubulin-Different-Phenotype (%) (U2OS [3]; 12 h, replicate 2): 20% and 35% | Total Cell Count (U2OS [3]; 12 h, replicate 2): 147 and 107 | Population Healthy Nuclei (%) (U2OS [3]; 24 h, replicate 1): 90% | Population Hoechst High Intensity Objects (%) (U2OS [3]; 24 h, replicate 1): 2% | Population Mitochondria Different-Phenotype (%) (U2OS [3]; 24 h, replicate 1): 4% and 12% | Population Normal (%) (U2OS [3]; 24 h, replicate 1): 97% | Population Pyknosed Nuclei (%) (U2OS [3]; 24 h, replicate 1): 4% and 3% | Population Tubulin-Different-Phenotype (%) (U2OS [3]; 24 h, replicate 1): 12% and 25% | Total Cell Count (U2OS [3]; 24 h, replicate 1): 190 and 236 | Population Apoptotic (%) (U2OS [3]; 24 h, replicate 2): 28% and 50% | Population Fragmented Nuclei (%) (U2OS [3]; 24 h, replicate 2): 4% and 6% | Population Healthy Nuclei (%) (U2OS [3]; 24 h, replicate 2): 89% | Population Hoechst High Intensity Objects (%) (U2OS [3]; 24 h, replicate 2): 11% and 4% | Population Membrane Permeable-Phenotype (%) (U2OS [3]; 24 h, replicate 2): 20% and 11% | Population Mitochondria Different-Phenotype (%) (U2OS [3]; 24 h, replicate 2): 9% and 20% | Population Mitotic Cells (%) (U2OS [3]; 24 h, replicate 2): 71% and 50% | Population Normal (%) (U2OS [3]; 24 h, replicate 2): 88% and 95% | Population Pyknosed Nuclei (%) (U2OS [3]; 24 h, replicate 2): 5% | Population Tubulin-Different-Phenotype (%) (U2OS [3]; 24 h, replicate 2): 20% and 36% | Total Cell Count (U2OS [3]; 24 h, replicate 2): 188 and 114 | Growth Rate (HEK-293T [4]; [7]): 0 | Growth Rate (HEK-293T [4]; [8]): 0 | Growth Rate (HEK-293T [4]; [9]): 0 | Growth Rate (HEK-293T [4]; [10]): 0 | Growth Rate (Fibroblast [5]; 0 h, replicate number 2, timepoint 0 hours): 0 | Growth Rate (Fibroblast [5]; [7]): 0 | Growth Rate (Fibroblast [5]; [8]): 0 | Growth Rate (Fibroblast [5]; [9]): 0 | Growth Rate (Fibroblast [5]; [10]): 0 | Growth Rate (U2OS [6]; 0 h, replicate number 1, timepoint 0 hours): 1 | Growth Rate (U2OS [6]; [7]): 1 | Growth Rate (U2OS [6]; [8]): 1 | Growth Rate (U2OS [6]; 12 h, replicate number 2, timepoint 12 hours): 0 | Growth Rate (U2OS [6]; [9]): 0 | Growth Rate (U2OS [6]; [10]): 0
